Source: ChEMBL document CHEMBL5053496, “Antibacterial sulfonimidamide-based oligopeptides as type I signal peptidase inhibitors: Synthesis and biological evaluation” (Eur J Med Chem, 2021)
In brackets after ≈: the same amount, converted by molar mass.

Key:
Klebsiella pneumoniae = assay: Antibacterial activity against wild type Klebsiella pneumoniae ATCC 13883 assessed as inhibition of bacterial growth measured after 16 to 20 hrs
[1] = Hemolytic activity against human RBC assessed as hemolysis measured after 45 mins; type: ADME, tissue-based, Erythrocyte; details: red blood cells (RBC), read-out: Activity
Outline: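 Human RBCs from heparinized blood, washed three times in Tyrode buffer pH 7.4. Final 100 µM compound, 1% DMSO, 50% RBC; 37 °C, 45 min, shaking 250 rpm. Cells spun off, supernatant hemoglobin read at 540 nm. Percent hemolysis relative to 2% Triton X-100 full lysis and buffer-only negative control.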

Escherichia coli [2] = assay: Antibacterial activity against wild type Escherichia coli ATCC 25922 assessed as inhibition of bacterial growth measured after 16 to 20 hrs; type: functional; details: time 16-20 hrs
Outline: (§1)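 Read visually as complete growth inhibition by the unaided eye, with medium-only wells as control.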

Pseudomonas aeruginosa [3] = assay: Antibacterial activity against wild type Pseudomonas aeruginosa PAO1 assessed as inhibition of bacterial growth measured after 16 to 20 hrs; type: functional; details: time 16-20 hrs
Outline: as §1

[4] = Inhibition of Escherichia coli LepB using dabcyl-VEVGGTATA GFSPRGLE-EDANS and dabcyl-KLTGFTVKPVQAIA GYEILE-EDANS-OH as substrates preincubated for 10 mins followed by substrate addition by FRET assay
Outline: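 FRET assay with recombinant E. coli LepB, final about 50 nM. Enzyme pre-incubated with inhibitor 10 min at 22 °C, then substrate added at 8 µM. Linear fluorescence increase from cleavage followed at 22 °C for 2 h. IC50 from non-linear regression of sigmoidal rate vs. inhibitor concentration curves.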

Pseudomonas aeruginosa [5] = assay: Antibacterial activity against efflux pump deficient Pseudomonas aeruginosa PAO750 assessed as inhibition of bacterial growth measured after 16 to 20 hrs; type: functional; details: time 16-20 hrs
Outline: as §1

Escherichia coli [6] = assay: Antibacterial activity against Escherichia coli harboring tolC efflux defective mutant assessed as inhibition of bacterial growth measured after 16 to 20 hrs; type: functional; details: time 16-20 hrs
Outline: (§2)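 MIC read visually as the lowest concentration giving complete growth inhibition to the unaided eye, with medium-only wells as the control.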

HepG2 = assay: Cytotoxicity against human HepG2 cells assessed as reduction in cell viability measured after 72 hrs by fluorometric assay; type: cell-based; details: HepG2, 72 h
Outline: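 HepG2 cells grown with L-glutamine 2 mM, passaged twice weekly, used up to 20 passages. Seeded at 1000 cells/well in 384-well plates, exposed 72 h. Fluorescence read-out; survival index (%) = test-well fluorescence as percent of control cultures, blanks subtracted. Assay accepted if control signal-to-noise >10, CV <30%, bortezomib positive control SI <5%.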

Escherichia coli [7] = assay: Antibacterial activity against Escherichia coli D22 mutant assessed as inhibition of bacterial growth measured after 16 to 20 hrs; type: functional; details: time 16-20 hrs
Outline: as §2

Staphylococcus aureus = assay: Antibacterial activity against staphylococcus aureus ATCC 29213 assessed as inhibition of bacterial growth measured after 16 to 20 hrs; type: functional; details: time 16-20 hrs
Outline: as §1

Acinetobacter baumannii = assay: Antibacterial activity against Acinetobacter baumanii ATCC 19606 assessed as inhibition of bacterial growth measured after 16 to 20 hrs; type: functional; details: ATCC 19606 = CIP 70.34 = JCM 6841, time 16-20 hrs
Outline: as §1

SMILES | MIC (Klebsiella pneumoniae) | hemolysis at 0.75 h [1] | MIC (Escherichia coli [2]) | MIC (Pseudomonas aeruginosa [3]) | IC50 [4] | MIC (Pseudomonas aeruginosa [5]) | MIC (Escherichia coli [6]) | IC50 (HepG2) | MIC (Escherichia coli [7]) | MIC (Staphylococcus aureus) | MIC (Acinetobacter baumannii)
CCCCCCc1ccc(-c2ccc(S(=O)(=NCCN)N3CCC[C@H]3C(=O)N[C@H](C(=O)N[C@@H](C)C(=O)NC(CC(N)=O)C(=O)N[C@@H](C)B3O[C@@H]4C[C@H]5C[C@H](C5(C)C)[C@]4(C)O3)[C@@H](C)O)cc2)cc1 (stereo not given in full) | > 64 µg/mL | 5.32% | 64 µg/mL (≈ 67.4 µM) | > 64 µg/mL | 133 nM | > 64 µg/mL | 16 µg/mL (≈ 16.9 µM) | 5200 nM | 8 µg/mL (≈ 8.43 µM) | < 1 µg/mL | 64 µg/mL (≈ 67.4 µM)
CCCCCCCCCCCCS(=O)(=O)N1CCC[C@H]1C(=O)N[C@H](C(=O)N[C@@H](C)C(=O)NC(CC(N)=O)C(=O)N[C@@H](C)B1O[C@@H]2C[C@H]3C[C@H](C3(C)C)[C@]2(C)O1)[C@@H](C)O (mixture of isomers) | > 64 µg/mL | 0.1% | > 64 µg/mL | > 64 µg/mL | 56 nM | 32 µg/mL | 8 µg/mL | 1200 nM | 16 µg/mL | < 1 µg/mL | > 64 µg/mL
CCCCCCc1ccc(-c2ccc([S@@](=N)(=O)N3CCC[C@H]3C(=O)N[C@H](C(=O)N[C@@H](C)C(=O)NC(CC(N)=O)C(=O)N[C@@H](C)B3O[C@@H]4C[C@H]5C[C@H](C5(C)C)[C@]4(C)O3)[C@@H](C)O)cc2)cc1 (mixture of isomers) | > 64 µg/mL | 0.35% | > 64 µg/mL | > 64 µg/mL | 1110 nM | > 64 µg/mL | 4 µg/mL | 2990 nM | 32 µg/mL | 4 µg/mL | > 64 µg/mL
CCCCCCc1ccc(-c2ccc([S@](=N)(=O)N3CCC[C@H]3C(=O)N[C@H](C(=O)N[C@@H](C)C(=O)NC(CC(N)=O)C(=O)N[C@@H](C)B3O[C@@H]4C[C@H]5C[C@H](C5(C)C)[C@]4(C)O3)[C@@H](C)O)cc2)cc1 (mixture of isomers) | > 64 µg/mL | 2.15% | > 64 µg/mL | > 64 µg/mL | 1070 nM | > 64 µg/mL | 4 µg/mL | 2950 nM | 8 µg/mL | 4 µg/mL | > 64 µg/mL
CCCCCCc1ccc(-c2ccc(S(=O)(=O)N3CCC[C@H]3C(=O)N[C@H](C(=O)N[C@@H](C)C(=O)NC(CC(N)=O)C(=O)N[C@@H](C)B3O[C@@H]4C[C@H]5C[C@H](C5(C)C)[C@]4(C)O3)[C@@H](C)O)cc2)cc1 (mixture of isomers) | > 64 µg/mL | 14.5% | > 64 µg/mL | > 64 µg/mL | 71 nM | > 64 µg/mL | > 64 µg/mL | 580 nM | > 64 µg/mL | > 64 µg/mL | > 64 µg/mL
